Results as given in PubChem BioAssay.
Records with an inconclusive call do not appear.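 How the source made its calls, unless noted: active means cell viability at or below a set limit in both duplicate runs, the limit being the all-compound median minus 4 SD (cut at about 23% in these data, passing the limit was not always enough); inconclusive means no clear call, values can overlap the other calls; inactive means the rest.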

Experiments:
[1] = S. cerevisiae growth inhibition in permissive medium (OD615), pilot counter-assay for S. cerevisiae lifespan shortening project, permissive growth control (AID 705;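 active means growth inhibition above 25% in both replicates, a cutoff set 3 SD above the mean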); settings: OD615, 24 h, at 10 µM, stronger effect = higher value
How it was run: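 System: Engineered DeaD yeast | Buffer or medium: SC raffinose/galactose permissive medium | Incubation: Cells pre-grown 4 h, then 24 h compound exposure, 30 °C humidified | Measured by: Absorbance (optical density) at 615 nm | Read-out: Reduction in yeast growth (OD615)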

[2] = S. cerevisiae growth inhibition in restrictive medium, OD615, pilot screen, restrictive growth control, yeast lifespan reduction project (AID 706;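 active means growth inhibition above a set limit, 3 SD over mean compound inhibition, in both replicates, cut at about 43% in these data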;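 further: modified DeaD lifespan yeast strain shifted to restrictive glucose medium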); settings: OD615, 48 h, at 10 µM, stronger effect = higher value
How it was run: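 Material: modified S. cerevisiae; Medium: glucose-based CSMM-D restrictive medium; Compound dosing: one concentration, 10 µM final, 0.25% DMSO; Incubation: 48 h compound exposure at 30 °C; Measured by: OD615.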

[3] = doxorubicin toxicity protection in MRP-1 cells – H69AR cells, CellTiter-Glo, duplicate, MRP-1 activator project, pilot screen (AID 807;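 active means viability increase at or above a cutoff of the median across tested compounds plus 3 SD, cut at about 8.5% in these data, passing the limit was not always enough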;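 further: compound pretreatment 18-22 h then 72 h combined with doxorubicin; 0% = doxorubicin alone and 100% = vehicle without doxorubicin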); settings: H69AR viability with doxorubicin, CellTiter-Glo luminescence; at 10 µM; stronger effect = higher value
[4] = viability of HCT116 without oncogenic beta-catenin – human colon tumor cells, pilot screen (AID 823); settings: HCT116 beta-catenin knockout viability, CellTiter-Glo, 60 h; at 10 µM; stronger effect = lower value;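 further: 0% = wells killed by 20 µM Hyamine and 100% = untreated DMSO cell wells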
[5] = viability of PTEN-null HCT116 cells – cell-based, HCT116 clonal line, CellTiter-Glo, pilot screen (AID 824;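 active means viability at or below 27.92% in each of two runs, the all-compound median minus 4 SD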;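 further: 0% = 20 µM Hyamine control and 100% = vehicle cell control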); settings: HCT116 PTEN-deleted viability, 60 h, at 10 µM, stronger effect = lower value
[6] = RAM pathway blockade in budding yeast – dse1pr::URA3 reporter, 5-FOA selection, pilot screen (AID 869;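 active means inhibition over a set limit, the all-compound mean plus 3 SD, in both replicate runs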;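 further: 0% = DMSO wells with no growth and 100% = 10 µM 1-NA-PP1 with full growth; RAM network block rescues cells from 5-FOA so hits raise OD615 growth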); settings: S. cerevisiae dse1pr::URA3 5-FOA growth, OD615, 2 d; at 10 µM; stronger effect = higher value; strain carries analog-sensitive mutant Cbk1 kinase
[7] = RAM signaling pathway blockade in yeast – S. cerevisiae, Pdr1DBD-CYC8 efflux-inhibited sensitized strain, primary screen (AID 1298;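 active means RAM network inhibition above 8.4% in each of two replicates, 3 SD over the compound average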;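 further: 0% = DMSO untreated cells without growth and 100% = 10 µM 1-NA-PP1 full growth; higher means more yeast growth rescued from 5-FOA killing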); settings: S. cerevisiae cbk1-as DSE1-URA3 strain, 5-FOA growth OD615, 2 d; at 50 µM; stronger effect = higher value

COc1ccc(CCNc2ncnc3nc[nH]c23)cc1OC
inactive: growth inhibition [1] 0.1% | growth inhibition [2] 20% | viability increase [3] -3.11% | viability [4] 82.8% | viability [5] 84.7% | inhibition [6] 0.57% | RAM network inhibition [7] 1.46%

COc1ccc(NC(=O)C2CCN(S(=O)(=O)c3cccnc3)CC2)cc1Cl
inactive: growth inhibition [1] -8.66% | growth inhibition [2] -13.1% | viability increase [3] -3.56% | viability [4] 97.3% | viability [5] 100% | inhibition [6] 1.77% | RAM network inhibition [7] 2.55%

CCc1cc(C(=O)Cc2ccc(F)cc2)c(O)cc1O
inactive: growth inhibition [1] -1.34% | growth inhibition [2] -3.73% | viability increase [3] -3.8% | viability [4] 98.8% | viability [5] 86.5% | inhibition [6] 0.665% | RAM network inhibition [7] -2.4%

Cn1c(=O)c2c(nc(NCc3ccccc3)n2C)n(C)c1=O
inactive: growth inhibition [1] -4.99% | growth inhibition [2] -2.69% | viability increase [3] -1.73% | viability [4] 99.6% | viability [5] 95.4% | inhibition [6] 0.45% | RAM network inhibition [7] 1.42%

CC(C)c1nnc(NC(=O)CSc2ncn[nH]2)s1
inactive: growth inhibition [1] -14.4% | growth inhibition [2] -13.9% | viability increase [3] -0.74% | viability [4] 98.3% | viability [5] 94.2% | inhibition [6] 0.135% | RAM network inhibition [7] 1.34%

Cc1nc2sc(C(c3ccco3)N3CCN(C(c4ccccc4)c4ccccc4)CC3)c(O)n2n1 (configuration not stated)
inactive: growth inhibition [1] -4.01% | growth inhibition [2] 2.75% | viability increase [3] -4.32% | viability [4] 75.6% | viability [5] 62.6% | inhibition [6] 1.81% | RAM network inhibition [7] 10.8%

Cc1ccc(C)c(N2CCN(c3ncnc4c3cnn4-c3ccccc3)CC2)c1
inactive: growth inhibition [1] -11.6% | growth inhibition [2] -18.3% | viability increase [3] 2.4% | viability [4] 72.5% | viability [5] 68.6% | inhibition [6] 3.82% | RAM network inhibition [7] 7.43%

CCOC(=O)N1CCC(NC(=O)CN2C(=O)CSc3ncccc32)CC1
inactive: growth inhibition [1] 0.38% | growth inhibition [2] -5.29% | viability increase [3] -0.23% | viability [4] 104% | viability [5] 99% | inhibition [6] 2.81% | RAM network inhibition [7] 1.48%

Cc1ccc2c(CC(=O)O)coc2c1
inactive: growth inhibition [1] -5.59% | growth inhibition [2] 27.6% | viability increase [3] -0.46% | viability [4] 89.3% | viability [5] 97.5% | inhibition [6] -0.825% | RAM network inhibition [7] -1.05%

CC(=O)CCS(=O)(=O)c1ccc(C)c(C)c1
inactive: growth inhibition [1] -1.55% | growth inhibition [2] -7.75% | viability increase [3] -6.33% | viability [4] 71.6% | viability [5] 90.2% | inhibition [6] 0.885% | RAM network inhibition [7] 1.15%

CCOc1ccccc1NC(=O)c1c(NC(=O)CNCc2ccco2)sc2c1CCC2
inactive: growth inhibition [1] 7.42% | growth inhibition [2] -15.1% | viability increase [3] -6.75% | viability [4] 76.7% | viability [5] 55.5% | inhibition [6] 1.43% | RAM network inhibition [7] 8.57%

CCCCNC(=O)c1cc(-c2ccc(OC)c(OC)c2)on1
inactive: growth inhibition [1] 0.455% | growth inhibition [2] 5.25% | viability increase [3] 2.07% | viability [4] 104% | viability [5] 96.9% | inhibition [6] -0.37% | RAM network inhibition [7] -0.26%

O=C1CC(N2CCN(c3nc4ccccc4s3)CC2)C(=O)N1c1ccc(F)cc1 (configuration not stated)
inactive: growth inhibition [1] 0.4% | growth inhibition [2] 0.52% | viability increase [3] 6.28% | viability [4] 88.7% | viability [5] 94.3% | inhibition [6] 1.54% | RAM network inhibition [7] 3.67%

CCOc1ccc(N2CC(=O)SC2=S)cc1
inactive: growth inhibition [1] -6.07% | growth inhibition [2] -0.73% | viability increase [3] 1.09% | viability [4] 96.3% | viability [5] 95.9% | inhibition [6] 0.425% | RAM network inhibition [7] 7.05%

COc1ccc(C(=O)c2cnc(C(C)C)n2C)cc1
inactive: growth inhibition [1] -3.74% | growth inhibition [2] -9.59% | viability increase [3] 2.12% | viability [4] 98.2% | viability [5] 90.2% | inhibition [6] 1.88% | RAM network inhibition [7] 4.97%

Cc1cc(OCc2ccc(F)cc2)nc(-c2ccccc2O)n1
inactive: growth inhibition [1] -0.25% | growth inhibition [2] -3.18% | viability increase [3] 2.19% | viability [4] 76.6% | viability [5] 70.3% | inhibition [6] 1.35% | RAM network inhibition [7] 2.72%
